Compound activity as filed in PubChem.
Fh CTSL1 inh: Fasciola hepatica cathepsin L1 inhibitors, primary screen, counter-screen for PFM18AAP inhibitor project, biochemical, QFRET, fluorogenic peptide substrate; AID 1906, 2009; hit rate 0.49% among 300,000; recombinant F. hepatica cathepsin L1, Z-Leu-Arg-MCA fluorescence; inhibition, % at 5.96 µM;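 active = inhibition above the mean of all tested compounds plus 3 SD, set per screening campaign, cut at about 17% in these data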
GSTO1 counter: inhibitors of recombinant GSTO1, primary screen, counter-screen for RBBP9 inhibitor project, biochemical, fluorescence polarization; hit rate 1.1% among 300,000; Glutathione S-transferase omega-1 (Homo sapiens), P78417; activity-based probe fluorescence polarization; AID 1974, 2009; inhibition, % at 5.96 µM;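 active = inhibition above the campaign mean inhibition plus 3 SD, cut at about 35% in these data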
Target sequence (P78417 whole entry, looked up): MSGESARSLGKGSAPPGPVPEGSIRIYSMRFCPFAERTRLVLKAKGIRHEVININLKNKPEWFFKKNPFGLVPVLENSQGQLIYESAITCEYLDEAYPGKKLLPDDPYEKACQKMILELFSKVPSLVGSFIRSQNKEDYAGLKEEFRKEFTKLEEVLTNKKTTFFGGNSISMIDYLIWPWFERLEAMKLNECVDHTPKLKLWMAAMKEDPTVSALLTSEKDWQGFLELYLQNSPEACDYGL
PAD4 FP inh: human PAD4 inhibitors, primary screen, biochemical, fluorescence polarization, 1536-well format; Protein-arginine deiminase type-4 (Homo sapiens), Q9UM07; recombinant PAD4, RCA probe fluorescence polarization; inhibition, % at 6.36 µM; hit rate 0.41% among 330,000; AID 485272, 2010;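 active = percent inhibition above a cutoff equal to the mean of all tested compounds plus 3 SD, cut at about 15% in these data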
TDP2 absorb: human TDP2 enzyme inhibitors, primary screen, biochemical, epi absorbance, recombinant enzyme. inhibition, % at 12.8 µM. hit rate 0.34% among 370,000. Tyrosyl-DNA phosphodiesterase 2 (Homo sapiens), O95551. T5PNP hydrolysis, p-nitrophenol absorbance 415 nm;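 active = inhibition above the mean of all tested compounds plus 3 SD, set per campaign, cut at about 25% in these data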
Target sequence (O95551 whole entry, looked up): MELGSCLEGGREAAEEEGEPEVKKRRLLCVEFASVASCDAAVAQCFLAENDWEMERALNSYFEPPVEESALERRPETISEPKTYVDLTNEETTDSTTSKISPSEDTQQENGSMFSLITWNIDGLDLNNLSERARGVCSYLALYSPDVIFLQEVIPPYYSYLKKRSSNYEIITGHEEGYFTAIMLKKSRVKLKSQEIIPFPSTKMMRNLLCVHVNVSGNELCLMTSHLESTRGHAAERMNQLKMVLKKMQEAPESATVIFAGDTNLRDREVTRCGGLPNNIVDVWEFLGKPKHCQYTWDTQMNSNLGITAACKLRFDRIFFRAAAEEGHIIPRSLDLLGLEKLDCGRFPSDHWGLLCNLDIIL
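Evaluation: % inhibition relative to enzyme-containing and enzyme-free wells. Material: recombinant human TDP2. Benchmarks: enzyme-free and DMSO wells. Timing: enzyme reaction with compound for 2 h at 37 °C. Compound dosing: 12.8 µM only. Measured by: p-Nitrophenol epi absorbance. Reagent: T5PNP substrate at 5 mM, a TopII-DNA adduct mimic. Replication: single well per compound.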
Apaf-1 inh: inhibitors of human Apaf-1 apoptosome, primary screen, biochemical, DEVD-Rh110 fluorescence, uHTS; AID 489030, 2010; inhibition, % at 20 µM; reconstituted apoptosome caspase-3 activity; hit rate 0.71% among 330,000; active = inhibition of at least 40% at 20 µM
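Material: reconstituted apoptosome with Apaf-1, cytochrome c, caspase-9, procaspase-3, dATP. Technique: Rh110 fluorescence intensity. Buffer or medium: pH 7.5 Hepes buffer with CHAPS, BSA, DTT. Times: 30 min plus 50 min, RT.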
Of the large screens only hits and unclear results are named; the others gave an inactive call. Most compounds without a hit are left out; they make up all but 1.8% or so of the library.

CCCCCCCc1ccc(C2NC(=S)NC3=C2C(=O)c2ccccc23)cc1 (stereo not given)	Apaf-1 inh 44 (no result: TDP2 absorb)
COc1ccc(C(=O)C2C(c3ccc(-c4ccccc4[N+](=O)[O-])o3)NC(=O)NC2(O)C(F)(F)F)cc1 (stereo not given)	none
NC1=NC[C@H](Cc2ccc(O)cc2)N1CCCCC1CCCCC1	Apaf-1 inh 53
Cc1ccc(NC(=O)CSc2nc3ncc(Br)cc3[nH]2)cc1C	GSTO1 counter 36
CN(CC(=O)NC1CCN(Cc2ccccc2)CC1)S(=O)(=O)c1ccc2c(c1)c(=O)n(C)c(=O)n2C	none
Cc1ccc2[nH]cc(C(=O)CN3CCN(C)CC3)c2c1	none
CC(=O)c1c(C)cc(C)c(CSc2nnc(-c3ccco3)o2)c1C	GSTO1 counter 35
CSCCC(NS(=O)(=O)c1ccc2c(c1)c(=O)n(C)c(=O)n2C)C(=O)NC1CCN(Cc2ccccc2)CC1 (stereo not given)	Fh CTSL1 inh 40
CN(C(=O)COC(=O)COc1ccccc1Cc1ccccc1)c1ccccc1	Fh CTSL1 inh 18
O=c1cc(N2CCN(c3cccc(Cl)c3Cl)CC2)[nH]c(=O)n1C1CCCCC1	none (no result: Fh CTSL1 inh, GSTO1 counter, PAD4 FP inh, Apaf-1 inh)
CCOC(=O)c1c(C)[nH]c(C)c1C(=O)COC(=O)CNC(=O)C1CCCCC1	Fh CTSL1 inh 54
Cc1cccc(OC(=O)NCCOC(=O)N(O)c2ccc(Cl)cc2)c1	Fh CTSL1 inh 19
O=S1(=O)N[C@@H](Cc2ccccc2)COc2cc(NC3CC3)ccc21	none (no result: Fh CTSL1 inh, GSTO1 counter, PAD4 FP inh, Apaf-1 inh)
CCC(C)Nc1ccc(NC(C)CC)cc1 (stereo not given)	Apaf-1 inh 43 (no result: Fh CTSL1 inh, GSTO1 counter, TDP2 absorb)
CCOC(=O)COn1c(=O)c(-c2ccc(C)cc2)[n+]([O-])c2ccccc21	Fh CTSL1 inh 20
CN1CCN(CCCNC(=O)c2cc3c(-c4ccc(Cl)cc4)nn(C)c3s2)CC1	Apaf-1 inh 43
CC1CCN(c2ccccc2NC(=O)c2ccc(F)cc2)CC1	Fh CTSL1 inh 18
COc1cccc(CN(C)C(=O)c2csc3c2CCCC3)c1OC	Fh CTSL1 inh 18
O=C(c1cccc(Oc2ccccc2)c1)N1CCC(Oc2cccnc2)CC1	none (no result: Fh CTSL1 inh, GSTO1 counter, PAD4 FP inh, Apaf-1 inh)
C/C=C/C=C/C(=O)N1CC[C@]23c4ccccc4N[C@H]4N(C)c5cccc6c5[C@]42CCN([C@H]6C2OC2(C)C)[C@H]13 (stereo not given in full)	GSTO1 counter 37
O=C(N[C@@H](Cc1cccnc1)C(=O)N1CCC[C@H]1C(=O)NCCc1ccccc1Cl)C1CC1	none (no result: Fh CTSL1 inh, GSTO1 counter, PAD4 FP inh, Apaf-1 inh)
Cc1cccn2c(=O)c3cc(C(=O)NC4CCCCC4)c(=N)n(Cc4ccccc4)c3nc12	Apaf-1 inh 57
O=C(N[C@H](Cc1ccccc1)C(=O)N1CCCN(Cc2ccccc2F)CC1)[C@H]1O[C@@H](n2ccc(=O)[nH]c2=O)[C@H](O)[C@@H]1O	none (no result: Fh CTSL1 inh, GSTO1 counter, PAD4 FP inh, Apaf-1 inh)
CCSc1nnc(NC(=O)CSc2sc3c(O)cc(=O)[nH]c3c2C#N)s1	none
COc1ccccc1CNC(=O)COC(=O)COc1ccccc1Cc1ccccc1	Fh CTSL1 inh 17
O=S(=O)(c1ccccc1F)n1c(CN2CCOCC2)nc2ccccc21	none (no result: Fh CTSL1 inh, GSTO1 counter, PAD4 FP inh, Apaf-1 inh)
Cn1c(=O)oc2cc(S(=O)(=O)NC3CCN(Cc4ccccc4)CC3)ccc21	GSTO1 counter 37
[N-]=[N+]=CC(=O)CNC(=O)[C@@H](Cc1ccccc1)N1C(=O)c2ccccc2C1=O	Fh CTSL1 inh 43
COc1cccc(NC(=O)NC2CCCCN(Cc3ccccc3C)C2=O)c1 (stereo not given)	none (no result: Fh CTSL1 inh, GSTO1 counter, PAD4 FP inh, Apaf-1 inh)
Cn1c2ccccc2c2cc(/C=N/NC(=O)c3cc(O)cc(O)c3)ccc21	none
CC(C)(C)c1ccc(S(=O)(=O)NCC2CCN(C(=O)C(=O)c3cccs3)CC2)cc1	none (no result: Fh CTSL1 inh, GSTO1 counter, PAD4 FP inh, Apaf-1 inh)
Cc1cc(C(=O)CSc2nc(N)cc(=O)[nH]2)c(C)n1CCc1ccc(F)cc1	PAD4 FP inh 32
O=C(c1ccccc1OCc1ccccc1)N(Cc1ccccn1)CC1CCCO1 (stereo not given)	none (no result: Fh CTSL1 inh, GSTO1 counter, PAD4 FP inh, Apaf-1 inh)
O=C(NCc1ccccc1)/C(=C/c1ccccc1)NC(=O)c1ccco1	none
COc1ccc(NC(=O)CN(C)C(=O)c2cc3c(s2)CCCCC3)cc1	none
COC(=O)[C@]12C[C@H](CC(=O)NCc3cccc(C(F)(F)F)c3)C(=O)N(CCc3ccc(OC)c(OC)c3)C1=C[C@H](C(C)C)O[C@@H]2C1CC1	none (no result: Fh CTSL1 inh, GSTO1 counter, PAD4 FP inh, Apaf-1 inh)
Cc1ccc(OCC(=O)Nc2ccc(N3CCCC3)cc2)cc1C	none
Oc1ccc(C[C@@H]2CNCCN2CC2CCCCC2)cc1	none
C[C@@H]1COc2cc(N3CCSCC3)ccc2S(=O)(=O)N1C	none (no result: Fh CTSL1 inh, GSTO1 counter, PAD4 FP inh, Apaf-1 inh)
CC(C)Cc1nnc(NC(=O)CSc2nc(N)cc(=O)[nH]2)s1	GSTO1 counter 47
C=CCNC(=O)C1CCN(c2cncnc2)CC1	none (no result: Fh CTSL1 inh, GSTO1 counter, PAD4 FP inh, Apaf-1 inh)
CC(Cl)C(=O)c1c[nH]c2ccccc12 (stereo not given)	GSTO1 counter 37
Cc1cc(C)cc(NC(=O)C2C3C=CC4(O3)C2C(=O)N(CCCN2CCCC2)C4C(=O)NC2CCCC(C)C2C)c1 (stereo not given)	none
COC(=O)C1=C(C)N(CC(C)C)C(=S)NC1c1ccc(Cl)cc1 (stereo not given)	none (no result: Fh CTSL1 inh, GSTO1 counter, PAD4 FP inh, Apaf-1 inh)
COC(=O)[C@]12C[C@H](CC(=O)N3CCCC3)C(=O)N(Cc3ccco3)C1=C[C@H](C(C)(C)C)O[C@@H]2C	none (no result: Fh CTSL1 inh, GSTO1 counter, PAD4 FP inh, Apaf-1 inh)
COCC(=O)NCc1ccc2c(c1)cc(C)n2C	PAD4 FP inh 15
CNC(=O)/C(=C\c1ccco1)NC(=O)c1ccco1	none
CC(C)CC(NC(=O)/C(=C/c1ccco1)NC(=O)c1ccc(Br)o1)C(=O)O (stereo not given)	Fh CTSL1 inh 23
C(=N\Nc1nncc2ccccc12)/c1cccnc1	none (no result: Fh CTSL1 inh, GSTO1 counter, PAD4 FP inh, Apaf-1 inh)
COc1ccc(N2C(=O)c3n[nH]c(C(C)C)c3C2c2ccc(C)cc2)cc1 (stereo not given)	none (no result: Fh CTSL1 inh, GSTO1 counter, PAD4 FP inh, Apaf-1 inh)
CC(=O)c1ccc(NC(=O)CSc2nnc(-c3ccco3)c(-c3ccco3)n2)cc1	GSTO1 counter 35
CCCOC(=O)C1=C(C)NC2=C(C(=O)C(C(=O)OC)C(C)C2)C1c1ccc(N(CC)CC)cc1 (stereo not given)	Fh CTSL1 inh 20
COc1ccccc1N1CCN(C(=O)c2ccc3c(c2)nc(C)n3-c2cc(OC)c(OC)c(OC)c2)CC1	none (no result: Fh CTSL1 inh, GSTO1 counter, PAD4 FP inh, Apaf-1 inh)
Cc1ccsc1-c1nc(-c2ccccc2)c(-c2ccccc2)[nH]1	Fh CTSL1 inh 19
COc1ccc(/C=N/Nc2nc3ccccc3c(=O)n2-c2ccccc2)cc1OC	none
CCOC(=O)c1cc(C#N)c(SCC(N)=O)[nH]c1=O	GSTO1 counter 36
Cc1cc(C(=O)CCl)c(C)n1CCc1ccc(Cl)cc1	Fh CTSL1 inh 21, GSTO1 counter 88
